The entries come from a sample that favours hits as a whole.
Lipid droplet: inhibitors of hepatocyte lipid droplet formation, primary screen, imaging, high-throughput imaging, BODIPY stain | inhibition, % at 6.5 µM | 240,000 tested, 0.4% active | AML12 mouse hepatocytes, oleate lipid droplets;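 active means lipid droplet intensity inhibited by at least 50%, with more than 500 cells counted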
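Material: mouse AML12 hepatocyte cell line, fixed after treatment; Timing: compound with oleate, overnight; Technique: high-content imaging of BODIPY-stained droplets and DAPI nuclei; Probe or stimulus: oleate, 100 µM final; Dosing: compound at 6.5 µM only.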
T cruzi inh: inhibitors of intracellular T. cruzi growth, primary screen, luminescence, NIH3T3 host cells; T. cruzi beta-gal in NIH3T3, 90 h; inhibition, % (concentration not given with the values); 300,000 tested, 1.4% active;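 active means mean inhibition across valid replicates above about 55%, limit read from the data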;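 further: signal also drops with host cell toxicity which is not excluded here; higher percent means less beta-gal luminescence so fewer parasites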
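assay system = mouse NIH/3T3 fibroblasts infected with β-gal-expressing T. cruzi Tulahuen C4 | input = 5,000 NIH/3T3 host cells per well | buffer or medium = DMEM plus 2% FBS | timing = 3 h host attachment, then at least 90 h co-culture | measured by = GalScreen luminescence, 60 min | evaluation = luminescence reflecting intracellular parasite burden, expressed as percent inhibition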
MPTP block: mitochondrial permeability transition pore inhibitors, primary screen, biochemical, isolated mouse mitochondria, absorbance; AID 602449, 2012; inhibition, % at 10 µM; Ca2+ swelling absorbance, 30 min; 360,000 tested, 1.4% active;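 active means inhibition of 50% or more, scaled per plate between neutral and stimulator controls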
DTT redox prof: compounds producing H2O2 with reducing agent – biochemical, NIH compound library profiling, artefact control for MLSCN library redox annotation, primary screen; activation, % at 10 µM; 200,000 tested, 0.03% active; AID 878, 2007; DTT-dependent redox cycling H2O2, phenol red/HRP absorbance; 100% = 100 µM peroxide control, 0% = buffer;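 active means activation of at least 50% relative to the plate's high and low controls in the primary single-dose screen; inactive means activation below 50%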;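 further: compound incubated with DTT at 0.8 mM final as the reducing agent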
Lmaj promast: Leishmania major promastigote growth inhibition, primary screen | 200,000 tested, 9% active | inhibition, % at 10 µM | Leishmania major promastigotes, resazurin fluorescence viability; in the data active means inhibition above about 50%;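 further: promastigotes grown with compound for 44 hours at 28 °C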
Lmaj promast 1uM: Leishmania major promastigote growth inhibition, confirmation, 1 µM repeat of primary hits; shares compounds with Lmaj promast; L. major promastigote growth, resazurin fluorescence, 48 h; inhibition, % at 1 µM; 1,100 tested, 13% active; AID 1258, 2008;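 active means inhibition above about 50% in both repeat tests, limit read from the data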
Of the large screens only hits and unclear results are named; the others gave an inactive call (follow-up assays come after a bar, where shown).

O=C(c1ccc(C(F)(F)F)cc1)C1CCCN(C(=O)CN2C(=O)CSC2=O)C1 (stereo unspecified)	none
NNC(=O)Nc1cccc(C(F)(F)F)c1	none
CCn1cc(CNCc2cn(C)nc2-c2ccc(C3CCCCC3)cc2)cn1	Lmaj promast 94.9 | Lmaj promast 1uM inactive
CCCCn1c(N)c(N(CC(C)C)C(=O)CCCn2c(=O)oc3ccccc32)c(=O)[nH]c1=O	none (no result: Lipid droplet, DTT redox prof, Lmaj promast)
Cc1ccc(N/N=C/c2c(O)cc(C)oc2=O)cc1	Lmaj promast 87 (no result: Lipid droplet) | Lmaj promast 1uM inactive
CC(C)NC(=S)Nc1ccc2nc3n(c(=O)c2c1)CCCCC3	none
Cc1c(CCOC(=O)CC23CC4CC(CC(C4)C2)C3)sc[n+]1CC(=O)c1ccccc1	Lmaj promast 91 | Lmaj promast 1uM inactive
COC(=O)c1c(NC(=O)Cc2ccccc2)sc(C)c1C	none
COc1ccc(C=O)c(-c2c(-c3ccccc3OC)sc3ccccc23)c1	none (no result: Lipid droplet, T cruzi inh, DTT redox prof, Lmaj promast)
COc1ccc(NC(=O)CCC2CCCCC2)cc1S(=O)(=O)N1CCCCC1	none
Cc1sc(N)c(C#N)c1C	Lmaj promast 51.4 | Lmaj promast 1uM inactive
CC(C)(C)c1ccc(OCCNC(=O)c2ncn[nH]2)cc1	Lmaj promast 70 | Lmaj promast 1uM inactive
O=C(NC1CC1)c1cccc(Nc2ccc(-c3ccc4c(c3)OCCO4)nn2)c1	Lmaj promast 50 | Lmaj promast 1uM inactive
CC(=O)n1cc(N(C(=O)CCl)c2ccccc2)c2ccccc21	none (no result: DTT redox prof, Lmaj promast)
COc1ccc(-n2nnnc2S(=O)(=O)CC(=O)N2CCCCC2)cc1	Lmaj promast 93 (no result: Lipid droplet, T cruzi inh) | Lmaj promast 1uM inactive
O=C(C=Cc1ccccc1Cl)c1ccccc1	none (no result: Lipid droplet, T cruzi inh, DTT redox prof, Lmaj promast)
CCOC(=O)N1CCN(C(=O)c2ccc3c(c2)sc2nc(-c4ccccc4)cn23)CC1	Lmaj promast 58 (no result: Lipid droplet) | Lmaj promast 1uM inactive
Cc1noc(NS(=O)(=O)c2ccc(NC(=O)NC(C)(C(F)(F)F)C(F)(F)F)cc2)c1C	none (no result: DTT redox prof, Lmaj promast)
Cc1ccc(C2CC(=O)c3cnn(-c4nc(C)cc(C)n4)c3C2)cc1 (stereo unspecified)	Lmaj promast 74.8 | Lmaj promast 1uM inactive
Cc1cccc(Cn2nnc3c2C(=O)c2ccccc2C3=O)c1	T cruzi inh 61, Lmaj promast 100 | Lmaj promast 1uM inactive
O=C(/C=C/c1ccccc1[N+](=O)[O-])c1ccccc1Br	Lmaj promast 100 | Lmaj promast 1uM inactive
O=C(Nc1ccc(OCc2ccccc2)cc1)Nc1nnc([C@@H]2C[C@H](O)[C@@H](CO)O2)s1	none (no result: Lipid droplet, T cruzi inh, DTT redox prof, Lmaj promast)
Cc1cc(C)n2nc(SCC(=O)N3CCC(C(=O)O)CC3)nc2n1	none (no result: Lipid droplet, T cruzi inh, DTT redox prof, Lmaj promast)
CCOC(=O)Cn1nc(C)c(NC(=O)COc2ccc(OC)cc2)c1C	none (no result: DTT redox prof, Lmaj promast)
O=C1C2CC=CCC2C(=O)N1c1ccc(NCCc2ccc(Cl)cc2)c([N+](=O)[O-])c1 (stereo unspecified)	none
CCc1nc2ccccc2c2nc3ccccc3n12	Lmaj promast 87 | Lmaj promast 1uM inactive
COc1ccc(S(=O)(=O)Nc2ccc(O)c3ccccc23)cc1	Lmaj promast 100 | Lmaj promast 1uM 97
O=P(c1ccccc1)(c1ccccc1)c1cc(S(=O)(=O)O)ccc1O	none (no result: DTT redox prof, Lmaj promast)
COc1ccccc1C(=O)NC(=O)CSc1nnnn1C	none (no result: Lipid droplet, T cruzi inh, DTT redox prof, Lmaj promast)
CCCCn1c(N)c(N(C(=O)CSc2nncn2-c2ccccc2)C2CCCC2)c(=O)[nH]c1=O	none (no result: Lipid droplet, T cruzi inh, DTT redox prof, Lmaj promast)
CCC(C#CCN1CCCCC1)(CC)OCCC#N	Lmaj promast 64.7 (no result: Lipid droplet) | Lmaj promast 1uM inactive
COc1ccc(S(=O)(=O)Nc2ccc(C)cc2)cc1N(C)S(=O)(=O)c1ccc(Cl)cc1	Lmaj promast 99.2 (no result: Lipid droplet) | Lmaj promast 1uM inactive
Cc1ccc2cccc(Oc3ncnc4sc(C)c(C)c34)c2n1	Lmaj promast 89.5 | Lmaj promast 1uM inactive
C=CCN(CC=C)C(=O)C(=O)c1cc(C)n(-c2ccc([N+](=O)[O-])cc2)c1C	Lmaj promast 97.5 (no result: Lipid droplet, T cruzi inh) | Lmaj promast 1uM inactive
COc1ccccc1OC1OC2COC(c3ccco3)OC2C(O)C1NC(C)=O (stereo unspecified)	Lmaj promast 65 | Lmaj promast 1uM inactive
